# Reference: ChEMBL document CHEMBL3817742, “Structural Basis for the Selective Binding of Inhibitors to 6-Hydroxymethyl-7,8-dihydropterin Pyrophosphokinase from Staphylococcus aureus and Escherichia coli” (J Med Chem, 2016)
# Activity calls are given as the source filed them. The calls are words filed in the database; no cut-off is given here.
# Key:
# [1] = target: T1, 2-amino-4-hydroxy-6-hydroxymethyldihydropteridine pyrophosphokinase (Escherichia coli (strain K12), UniProt P26281); assay: Binding affinity to biotinylated Escherichia coli HPPK expressed in Escherichia coli BL21 (DE3) in presence of 1 mM ATP by SPR assay
# T1 sequence (P26281 whole entry): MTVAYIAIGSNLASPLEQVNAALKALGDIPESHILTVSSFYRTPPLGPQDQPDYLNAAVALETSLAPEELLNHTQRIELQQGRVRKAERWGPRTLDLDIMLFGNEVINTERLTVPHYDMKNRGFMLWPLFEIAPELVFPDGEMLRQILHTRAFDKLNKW
# Outline: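 N-terminal His6/TEV-cleavable construct expressed in E. coli BL21(DE3), Ni-NTA purified, His-tag cleaved, then size exclusion. Minimally biotinylated via NHS-activated biotin and captured on streptavidin chip (~4900 RU). Analytes in 3-fold serial dilutions, duplicate or more; sensorgrams solvent-corrected, double-referenced.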
# [2] = target: T2, 2-amino-4-hydroxy-6-hydroxymethyldihydropteridin e pyrophosphokinase (Staphylococcus aureus, UniProt X5EH84); assay: Binding affinity to biotinylated Staphylococcus aureus HPPK in presence of 1 mM ATP by SPR assay
# T2 sequence (X5EH84 whole entry): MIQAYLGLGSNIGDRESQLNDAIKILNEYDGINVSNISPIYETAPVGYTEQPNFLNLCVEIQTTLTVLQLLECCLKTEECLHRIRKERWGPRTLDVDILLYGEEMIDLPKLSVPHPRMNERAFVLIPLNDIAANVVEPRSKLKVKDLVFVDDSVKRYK
# Outline: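 Enzyme minimally biotinylated via maleimide-activated biotin, captured on streptavidin chip (~3800 RU). 3-fold serial dilutions, top concentration between 3 and 300 μM; 60 s contact at 30 μL·min−1, 60 s dissociation; duplicate or more; double-referenced, globally fitted where limited.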
# [3] = target: T3, 2-amino-4-hydroxy-6-hydroxymethyldihydropteridin e pyrophosphokinase (Staphylococcus aureus) (UniProt X5EH84); assay: Binding affinity to AMPCPP-loaded and 15N/13C-labeled Staphylococcus aureus HPPK assessed a induction of chemical shift changes in 15N HSQC spectra by HNCA triple resonance 3D NMR spectroscopy
# T3 sequence (whole entry): T2 sequence (X5EH84 whole entry)
# [4] = target: T3, 2-amino-4-hydroxy-6-hydroxymethyldihydropteridin e pyrophosphokinase (Staphylococcus aureus); assay: Binding affinity to AMPCPP-loaded and 15N/13C-labeled Staphylococcus aureus HPPK assessed a induction of 1H-15N chemical shift perturbations by 2D 15N-FAST-HSQC NMR spectrscopy
SMILES,Kd [1] [nM],Kd [2] [nM],Activity [3],Activity [4]
Nc1nc2[nH]c(SCc3ccc(OC(F)(F)F)cc3)nc2c(=O)[nH]1,5200,2100,–,–
Nc1nc2[nH]c(SCc3ccccc3Cl)nc2c(=O)[nH]1,–,1300,–,–
Nc1nc2[nH]c(SCc3ccc(Br)cc3)nc2c(=O)[nH]1,2130,950,–,–
Nc1nc2[nH]c(SCc3ccc(F)c(F)c3)nc2c(=O)[nH]1,2000,290,–,–
Cc1ccccc1CSc1nc2c(=O)[nH]c(N)nc2[nH]1,2500,470,–,–
Nc1nc2[nH]c(SCc3cccc(OC(F)(F)F)c3)nc2c(=O)[nH]1,5700,1610,–,–
Cc1cccc(CSc2nc3c(=O)[nH]c(N)nc3[nH]2)c1F,10700,2800,–,–
Nc1nc2[nH]c(SCc3ccccc3[N+](=O)[O-])nc2c(=O)[nH]1,5700,540,–,–
Cc1ccc(F)c(CSc2nc3c(=O)[nH]c(N)nc3[nH]2)c1,965,210,–,–
Cc1cc(F)ccc1CSc1nc2c(=O)[nH]c(N)nc2[nH]1,16300,1970,–,–
Nc1nc2[nH]c(SCc3cc(C(F)(F)F)cc(C(F)(F)F)c3)nc2c(=O)[nH]1,–,1200,–,–
Nc1nc2[nH]c(SCCO)nc2c(=O)[nH]1,89200,7600,–,–
N#Cc1cc(F)ccc1CSc1nc2c(=O)[nH]c(N)nc2[nH]1,38000,1200,–,–
Nc1nc2[nH]c(S)nc2c(=O)[nH]1,160000,–,–,–
COc1ccc(CSc2nc3c(=O)[nH]c(N)nc3[nH]2)c(F)c1,950,300,–,–
N#Cc1cccc(CSc2nc3c(=O)[nH]c(N)nc3[nH]2)c1,3500,770,–,–
N#Cc1ccc(CSc2nc3nc(N)[nH]c(=O)c3[nH]2)cc1,–,–,Active,Active
Nc1nc2[nH]c(SCc3cccc(Br)c3)nc2c(=O)[nH]1,7100,3100,–,–
CNC(=O)CSc1nc2c(=O)[nH]c(N)nc2[nH]1,50000,8800,–,–
CC(C)CNC(=O)CSc1nc2c(=O)[nH]c(N)nc2[nH]1,59400,13000,–,–
Nc1nc2[nH]c(SCc3cccc(F)c3)nc2c(=O)[nH]1,2600,220,–,–
Cc1cccc(CSc2nc3c(=O)[nH]c(N)nc3[nH]2)c1C,6100,841,–,–
Nc1nc2[nH]c(SCc3ccccc3F)nc2c(=O)[nH]1,–,–,–,Active
COc1ccc(CSc2nc3c(=O)[nH]c(N)nc3[nH]2)cc1,2200,520,–,–
N#Cc1cc(CSc2nc3c(=O)[nH]c(N)nc3[nH]2)ccc1F,5300,2100,–,–
N#Cc1ccc(CSc2nc3c(=O)[nH]c(N)nc3[nH]2)c(F)c1,2700,590,Active,Active
COCCSc1nc2c(=O)[nH]c(N)nc2[nH]1,52000,2760,–,–

SMILES,Kd [1] [nM],Kd [2] [nM],Activity [3],Activity [4]
Nc1nc2[nH]c(SCC(=O)c3ccc(Br)cc3)nc2c(=O)[nH]1,700,570,–,–
Nc1nc2[nH]c(SCCC3OCCCO3)nc2c(=O)[nH]1,23300,7900,–,–
Nc1nc2[nH]c(SCc3ccccc3)nc2c(=O)[nH]1,–,–,Active,Active
Nc1nc2[nH]c(SCc3ccccc3Br)nc2c(=O)[nH]1,8500,1500,–,–
COc1ccc(C(=O)CSc2nc3nc(N)[nH]c(=O)c3[nH]2)cc1,–,–,–,Active
Nc1nc2[nH]c(SCC(O)C(F)(F)F)nc2c(=O)[nH]1 (stereo not drawn),97000,3600,–,–
Cc1ccc(C)c(CSc2nc3c(=O)[nH]c(N)nc3[nH]2)c1,12600,1700,–,–
Cc1cc(CSc2nc3c(=O)[nH]c(N)nc3[nH]2)ccc1F,10100,3600,–,–
Nc1nc(O)c2[nH]c(SCc3ccc(Cl)cc3)nc2n1,4300,1240,–,–
Cc1cccc(CSc2nc3c(=O)[nH]c(N)nc3[nH]2)c1,1700,380,–,–
Nc1nc2[nH]c(SCc3ccc(C(F)(F)F)cc3)nc2c(=O)[nH]1,–,1930,–,–
Nc1nc2[nH]c(SCc3ccc(F)cc3)nc2c(=O)[nH]1,3900,300,–,–
Nc1nc2[nH]c(SCc3c(F)cccc3F)nc2c(=O)[nH]1,1760,120,Active,Active
COc1cccc(CSc2nc3c(=O)[nH]c(N)nc3[nH]2)c1,1800,650,–,–
Nc1nc2[nH]c(SCCN3CCCC3=O)nc2c(=O)[nH]1,–,7900,–,–
Nc1nc2[nH]c(SCC(O)CO)nc2c(=O)[nH]1 (stereo not drawn),82000,13400,–,–
Nc1nc2[nH]c(SCc3cccc(C(=O)O)c3)nc2c(=O)[nH]1,26000,2600,–,–
CCN(C)C(=O)C(C)Sc1nc2c(=O)[nH]c(N)nc2[nH]1 (stereo not drawn),120000,46000,–,–
Nc1nc2[nH]c(SCCCO)nc2c(=O)[nH]1,68000,4600,–,–
CN(C)C(=O)CSc1nc2c(=O)[nH]c(N)nc2[nH]1,53000,1500,–,–
Nc1nc2[nH]c(SCc3ccc(F)cc3F)nc2c(=O)[nH]1,1400,260,–,–
Cc1cc(C)cc(CSc2nc3c(=O)[nH]c(N)nc3[nH]2)c1,6900,2300,–,–
CCN(CC)C(=O)CSc1nc2c(=O)[nH]c(N)nc2[nH]1,74200,11000,–,–
Nc1nc2[nH]c(SCc3cccc(Cl)c3)nc2c(=O)[nH]1,1700,570,–,–
N#Cc1ccccc1CSc1nc2c(=O)[nH]c(N)nc2[nH]1,23000,510,–,–
Nc1nc2[nH]c(SCc3cccc([N+](=O)[O-])c3)nc2c(=O)[nH]1,5800,1400,–,–
